# Measured values as given in ChEMBL document CHEMBL1150285, “Combination of non-natural D-amino acid derivatives and allophenylnorstatine-dimethylthioproline scaffold in HIV protease inhibitors have high efficacy in mutant HIV” (J Med Chem, 2008).
# Assays:
# [1] = Selectivity index, ratio of CC50 for human MT4 cells to EC50 for HIV1 3B
# [2] = biological target: Protease (Human immunodeficiency virus 1) (UniProt Q9YQ12); settings: at 1 nM
# [3] = test system: Human immunodeficiency virus 1; assay: microbe, parasite or virus in culture; assay type: functional, organism-based; settings: Human immunodeficiency virus 1, NL432
# [4] = test system: Human immunodeficiency virus 1; assay: Antiviral activity against HIV1 3B in presence of 10% fetal calf serum and alpha1 acid glycoprotein; assay type: functional, organism-based; settings: Human immunodeficiency virus 1, 3B
# [5] = test system: Human immunodeficiency virus 1; assay: Antiviral activity against wild type HIV1 NL432; assay type: functional, organism-based; settings: Human immunodeficiency virus 1, NL432
# [6] = test system: Human immunodeficiency virus 1; assay: Antiviral activity against HIV1 3B in presence of 10% fetal calf serum; assay type: functional, organism-based; settings: Human immunodeficiency virus 1, 3B
# [7] = test system: Human immunodeficiency virus 1; assay: Ratio of EC50 for nelfinavir-resistant HIV1 NL432 to EC50 for wild-type HIV1 NL432; assay type: functional
# [8] = test system: Human immunodeficiency virus 1; assay: microbe, parasite or virus in culture; assay type: functional, organism-based; settings: Human immunodeficiency virus 1, NL432; remark: listed apart in the source
# [9] = test system: Human immunodeficiency virus 1; assay: Antiviral activity against nelfinavir-resistant HIV1 NL432; assay type: functional, organism-based; settings: Human immunodeficiency virus 1, NL432
# [10] = test system: Human immunodeficiency virus 1; assay: Antiviral activity against HIV1 3B in human MT4 cells assessed as inhibition of viral-induced cytopathic effect by MTT method; assay type: functional, organism-based; settings: Human immunodeficiency virus 1, 3B
# [11] = Cytotoxicity against human MT4 cells by MTT assay; assay type: cell-based
# Protease = Protease (Human immunodeficiency virus 1, UniProt Q9YQ12); assay: Inhibition of HIV1 protease
# Sequence of Protease (Q9YQ12 whole entry): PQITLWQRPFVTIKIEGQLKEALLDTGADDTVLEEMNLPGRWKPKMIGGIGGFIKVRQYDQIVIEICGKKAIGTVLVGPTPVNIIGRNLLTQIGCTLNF
# Procedure, shortened: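 HIV-1 protease (2 µg/mL stock in pH 5.5 acetate buffer) was mixed with test compound (10 nM solution in DMSO) in MES-NaOH buffer, pH 5.5, containing DTT, EDTA and NaCl. The mixture was preincubated 5 min at 37 °C, then started with substrate H-Lys-Ala-Arg-Val-Tyr*Phe(p-NO₂)-Glu-Ala-Nle-NH₂. After 60 min at 37 °C, the reaction was stopped with 1N HCl.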
# Sequence of Protease (Human immunodeficiency virus 1) (Q9YQ12 as listed by the source): as the sequence (Q9YQ12 whole entry) above
compound,measurement,setting,value
COc1ccc(CS(=O)(=O)C[C@@H](NC(C)=O)C(=O)N[C@@H](Cc2ccccc2)[C@H](O)C(=O)N2CSC(C)(C)[C@H]2C(=O)NCc2ccccc2C)cc1,selectivity ratio,[1]; MT4 cells,> 260
same,inhibition,[2],59%
CC(=O)N[C@H](CSCc1ccc(C)cc1)C(=O)N[C@@H](Cc1ccccc1)[C@H](O)C(=O)N1CSC(C)(C)[C@H]1C(=O)NCc1ccccc1C,EC50,[3],27 nM
same,EC50,[4],84 nM
same,EC50,[5],22 nM
same,EC50,[6],12 nM
same,selectivity ratio,[1]; MT4 cells,730
same,Ratio EC50,[7],0.16
same,EC50,[8],41 nM
same,inhibition,[2],76%
same,EC50,[9],3.6 nM
same,EC50,[10],12 nM
same,CC50,[11],8800 nM
COc1ccc(CS(=O)(=O)C[C@@H](NS(C)(=O)=O)C(=O)N[C@@H](Cc2ccccc2)[C@H](O)C(=O)N2CSC(C)(C)[C@H]2C(=O)NCc2ccccc2C)cc1,selectivity ratio,[1]; MT4 cells,> 130
same,inhibition,[2],66%
same,EC50,[10],203 nM
same,CC50,[11],> 26000 nM
CC(=O)N[C@H](CS(=O)(=O)c1ccc2ccccc2n1)C(=O)N[C@@H](Cc1ccccc1)[C@H](O)C(=O)N1CSC(C)(C)[C@H]1C(=O)NCc1ccccc1C,selectivity ratio,[1]; MT4 cells,> 290
same,inhibition,[2],85%
same,EC50,[10],94 nM
same,CC50,[11],> 27000 nM
Cc1ccccc1CNC(=O)[C@H]1N(C(=O)[C@@H](O)[C@H](Cc2ccccc2)NC(=O)[C@@H](CSc2ccc3ccccc3c2)NS(C)(=O)=O)CSC1(C)C,EC50,[3],23 nM
same,EC50,[4],88 nM
same,EC50,[5],17 nM
same,EC50,[6],8 nM
same,selectivity ratio,[1]; MT4 cells,470
same,Ratio EC50,[7],0.05
same,EC50,[8],31 nM
same,inhibition,[2],67%
same,EC50,[9],0.8 nM
same,EC50,[10],13 nM
same,CC50,[11],6100 nM
Cc1ccccc1CNC(=O)[C@H]1N(C(=O)[C@@H](O)[C@H](Cc2ccccc2)NC(=O)[C@@H](CS(=O)(=O)c2ccc(F)cc2)NS(C)(=O)=O)CSC1(C)C,selectivity ratio,[1]; MT4 cells,> 130
same,inhibition,[2],94%
same,EC50,[10],212 nM
same,CC50,[11],> 27000 nM
Cc1ccccc1CNC(=O)[C@H]1N(C(=O)[C@@H](O)[C@H](Cc2ccccc2)NC(=O)[C@@H](CS(=O)(=O)c2ccc(Cl)cc2)NS(C)(=O)=O)CSC1(C)C,inhibition,[2],95%
same,IC50,Protease,0.11 nM
Cc1ccccc1CNC(=O)[C@H]1N(C(=O)[C@@H](O)[C@H](Cc2ccccc2)NC(=O)[C@@H](CSc2cccc3ccccc23)NS(C)(=O)=O)CSC1(C)C,EC50,[3],13 nM
same,EC50,[4],347 nM
same,EC50,[5],9.3 nM
same,EC50,[6],4 nM
same,selectivity ratio,[1]; MT4 cells,690
same,Ratio EC50,[7],0.07
same,EC50,[8],17 nM
same,inhibition,[2],74%
same,EC50,[9],0.67 nM
same,EC50,[10],6.4 nM
same,CC50,[11],4400 nM
Cc1ccc(CS(=O)(=O)C[C@@H](NS(C)(=O)=O)C(=O)N[C@@H](Cc2ccccc2)[C@H](O)C(=O)N2CSC(C)(C)[C@H]2C(=O)NCc2ccccc2C)cc1,selectivity ratio,[1]; MT4 cells,> 210
same,inhibition,[2],52%
same,EC50,[10],125 nM
same,CC50,[11],> 26000 nM
CC(=O)N[C@H](CSc1cccc2ccccc12)C(=O)N[C@@H](Cc1ccccc1)[C@H](O)C(=O)N1CSC(C)(C)[C@H]1C(=O)NCc1ccccc1C,EC50,[3],52 nM
same,EC50,[4],401 nM
same,EC50,[5],20 nM
same,EC50,[6],14 nM
same,selectivity ratio,[1]; MT4 cells,470
same,Ratio EC50,[7],0.32
same,EC50,[8],70 nM
same,inhibition,[2],68%
same,EC50,[9],6.3 nM
same,EC50,[10],17 nM
same,CC50,[11],8000 nM
Cc1ccccc1CNC(=O)[C@H]1N(C(=O)[C@@H](O)[C@H](Cc2ccccc2)NC(=O)[C@@H](CCc2ccccc2)NS(C)(=O)=O)CSC1(C)C,selectivity ratio,[1]; MT4 cells,190
same,inhibition,[2],55%
same,EC50,[10],59 nM
same,CC50,[11],11000 nM
CC(=O)N[C@H](CSc1ccc2ccccc2c1)C(=O)N[C@@H](Cc1ccccc1)[C@H](O)C(=O)N1CSC(C)(C)[C@H]1C(=O)NCc1ccccc1C,EC50,[3],32 nM
same,EC50,[4],95 nM
same,EC50,[5],17 nM
same,EC50,[6],14 nM
same,selectivity ratio,[1]; MT4 cells,460
same,Ratio EC50,[7],0.42
same,EC50,[8],65 nM
same,inhibition,[2],53%
same,EC50,[9],7.2 nM
same,EC50,[10],18 nM
same,CC50,[11],8300 nM
CC(=O)N[C@H](CSCc1ccccc1)C(=O)N[C@@H](Cc1ccccc1)[C@H](O)C(=O)N1CSC(C)(C)[C@H]1C(=O)NCc1ccccc1C,EC50,[3],21 nM
same,EC50,[4],96 nM
same,EC50,[5],18 nM
same,EC50,[6],16 nM
same,selectivity ratio,[1]; MT4 cells,1000
same,Ratio EC50,[7],0.33
same,EC50,[8],40 nM
same,inhibition,[2],81%
same,EC50,[9],5.9 nM
same,EC50,[10],15 nM
same,CC50,[11],15000 nM
Cc1ccccc1CNC(=O)[C@H]1N(C(=O)[C@@H](O)[C@H](Cc2ccccc2)NC(=O)[C@@H](CS(=O)(=O)c2ccc3ccccc3n2)NS(C)(=O)=O)CSC1(C)C,selectivity ratio,[1]; MT4 cells,> 55
same,inhibition,[2],91%
same,EC50,[10],473 nM
same,CC50,[11],> 26000 nM
CC(=O)N[C@H](CSc1ccc2ccccc2n1)C(=O)N[C@@H](Cc1ccccc1)[C@H](O)C(=O)N1CSC(C)(C)[C@H]1C(=O)NCc1ccccc1C,selectivity ratio,[1]; MT4 cells,64
same,inhibition,[2],27%
same,EC50,[10],151 nM
same,CC50,[11],9700 nM
CC(=O)N[C@H](CS(=O)(=O)Cc1ccccc1)C(=O)N[C@@H](Cc1ccccc1)[C@H](O)C(=O)N1CSC(C)(C)[C@H]1C(=O)NCc1ccccc1C,selectivity ratio,[1]; MT4 cells,> 240
same,inhibition,[2],47%
same,EC50,[10],117 nM
same,CC50,[11],> 28000 nM
Cc1c(O)cccc1C(=O)N[C@@H](CSc1ccccc1)[C@H](O)CN1C[C@H]2CCCC[C@H]2C[C@H]1C(=O)NC(C)(C)C,EC50,[4],606 nM
same,EC50,[6],21 nM
same,selectivity ratio,[1]; MT4 cells,690
same,Ratio EC50,[7],12
same,inhibition,[2],29%
CC(=O)N[C@H](CS(=O)(=O)c1ccc(F)cc1)C(=O)N[C@@H](Cc1ccccc1)[C@H](O)C(=O)N1CSC(C)(C)[C@H]1C(=O)NCc1ccccc1C,selectivity ratio,[1]; MT4 cells,> 270
same,inhibition,[2],79%
same,EC50,[10],105 nM
same,IC50,Protease,0.27 nM
same,CC50,[11],> 28000 nM
CC(=O)N[C@H](CS(=O)(=O)c1ccc2ccccc2c1)C(=O)N[C@@H](Cc1ccccc1)[C@H](O)C(=O)N1CSC(C)(C)[C@H]1C(=O)NCc1ccccc1C,selectivity ratio,[1]; MT4 cells,570
same,inhibition,[2],96%
same,EC50,[10],28 nM
same,IC50,Protease,0.086 nM
same,CC50,[11],16000 nM
CC(C)c1nc(CN(C)C(=O)N[C@H](C(=O)N[C@@H](Cc2ccccc2)C[C@H](O)[C@H](Cc2ccccc2)NC(=O)OCc2cncs2)C(C)C)cs1 [RITONAVIR],EC50,[4],422 nM
same,EC50,[6],24 nM
same,inhibition,[2],90%
CC(=O)N[C@H](CS(=O)(=O)Cc1ccc(C)cc1)C(=O)N[C@@H](Cc1ccccc1)[C@H](O)C(=O)N1CSC(C)(C)[C@H]1C(=O)NCc1ccccc1C,selectivity ratio,[1]; MT4 cells,> 340
same,inhibition,[2],53%
same,EC50,[10],82 nM
same,CC50,[11],> 28000 nM
Cc1ccccc1CNC(=O)[C@H]1N(C(=O)[C@@H](O)[C@H](Cc2ccccc2)NC(=O)[C@@H](CSc2ccc3ccccc3n2)NS(C)(=O)=O)CSC1(C)C,selectivity ratio,[1]; MT4 cells,50
same,inhibition,[2],28%
same,EC50,[10],169 nM
same,CC50,[11],8500 nM
Cc1ccccc1CNC(=O)[C@H]1N(C(=O)[C@@H](O)[C@H](Cc2ccccc2)NC(=O)[C@@H](CS(=O)(=O)c2ccc3ccccc3c2)NS(C)(=O)=O)CSC1(C)C,selectivity ratio,[1]; MT4 cells,230
same,inhibition,[2],98%
same,EC50,[10],81 nM
same,IC50,Protease,0.09 nM
same,CC50,[11],19000 nM
Cc1ccccc1CNC(=O)[C@H]1N(C(=O)[C@@H](O)[C@H](Cc2ccccc2)NC(=O)[C@@H](CS(=O)(=O)Cc2ccccc2)NS(C)(=O)=O)CSC1(C)C,selectivity ratio,[1]; MT4 cells,> 120
same,inhibition,[2],66%
same,EC50,[10],219 nM
same,CC50,[11],> 27000 nM
CC(=O)N[C@H](CCc1ccccc1)C(=O)N[C@@H](Cc1ccccc1)[C@H](O)C(=O)N1CSC(C)(C)[C@H]1C(=O)NCc1ccccc1C,EC50,[3],132 nM
same,EC50,[4],155 nM
same,EC50,[5],78 nM
same,EC50,[6],25 nM
same,selectivity ratio,[1]; MT4 cells,> 610
same,Ratio EC50,[7],0.23
same,EC50,[8],101 nM
same,inhibition,[2],45%
same,EC50,[9],18 nM
same,EC50,[10],51 nM
same,CC50,[11],> 31000 nM
CC(=O)N[C@H](CS(=O)(=O)c1cccc2ccccc12)C(=O)N[C@@H](Cc1ccccc1)[C@H](O)C(=O)N1CSC(C)(C)[C@H]1C(=O)NCc1ccccc1C,selectivity ratio,[1]; MT4 cells,400
same,inhibition,[2],97%
same,EC50,[10],40 nM
same,IC50,Protease,0.09 nM
same,CC50,[11],16000 nM
Cc1ccc(CSC[C@@H](NS(C)(=O)=O)C(=O)N[C@@H](Cc2ccccc2)[C@H](O)C(=O)N2CSC(C)(C)[C@H]2C(=O)NCc2ccccc2C)cc1,EC50,[3],43 nM
same,EC50,[4],110 nM
same,EC50,[5],17 nM
same,EC50,[6],14 nM
same,selectivity ratio,[1]; MT4 cells,520
same,Ratio EC50,[7],0.09
same,EC50,[8],58 nM
same,inhibition,[2],58%
same,EC50,[9],1.5 nM
same,EC50,[10],17 nM
same,CC50,[11],8900 nM
CSC[C@H](NC(=O)COc1cccc2cnccc12)C(=O)N[C@@H](Cc1ccccc1)[C@H](O)C(=O)N1CSC[C@H]1C(=O)NC(C)(C)C,EC50,[3],237 nM
same,EC50,[4],529 nM
same,EC50,[5],36 nM
same,selectivity ratio,[1]; mt4,> 1400
same,Ratio EC50,[7],2.3
same,EC50,[8],201 nM
same,inhibition,[2],40%
same,EC50,[9],84 nM
Cc1ccccc1CNC(=O)[C@H]1N(C(=O)[C@@H](O)[C@H](Cc2ccccc2)NC(=O)[C@@H](CSCc2ccccc2)NS(C)(=O)=O)CSC1(C)C,EC50,[3],55 nM
same,EC50,[4],88 nM
same,EC50,[5],20 nM
same,EC50,[6],18 nM
same,selectivity ratio,[1]; MT4 cells,580
same,Ratio EC50,[7],0.09
same,EC50,[8],63 nM
same,inhibition,[2],66%
same,EC50,[9],1.8 nM
same,EC50,[10],17 nM
same,CC50,[11],9800 nM
